Assay results: the RNAGym collection of RNA variant scans (doi:10.1126/science.aae0568)
This sample holds only a part of the variants without activity.

B1: tRNA (parent)
chain: GUUCCGUUGGCGUAAUGGUAACGCGUCUCCCUCCUAAGGAGAAGACUGCGGGUUCGAGUCCCGUACGGAACG

Variants of: B1
Experiment: yeast fitness relative to wild type (ratio to wild type); higher = fitter; tRNA-Arg(CCU), competitive growth, 37 C, YPD
Summary of the method: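 Genotype frequency changes were the basis for Darwinian fitness relative to wild type. The frequencies came from 100-nucleotide paired-end sequencing of gene amplicons from the start population and each end population of pooled yeast strains with tRNA-Arg(CCU) gene variants at the native locus. Competition ran in YPD at 37°C for 24 hours in six replicates, genotypes needed ≥ 100 starting reads, and estimates < 0.5 were set to 0.5.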

Which yeast fitness does the source give for GCUCCGUUGGCGUAAUGGUAACGAGUCUCCCUCCUAAGGAGAAGACUGAGGGUUCGAGUCCCGUACGGAACG here?
The yeast fitness was no more than 0.5.

For GCUCCGUUGGCGUAAUGGUAACGCGUCUCCCUCCUAAGGAGAAGACUGCGGGUUCGUGUCCUGCACGGAACG, which yeast fitness is on record?
Its yeast fitness is no more than 0.5.

For GCUCCGUUGGAGUAAUGGUAACGCGUCUCCCUCCUAAGGACAAGACUGCGGGUUCGAGUCACGUACGGAACG, which yeast fitness is on record?
The yeast fitness was no more than 0.5.

With GCUCCGUUGGCGUAAUGGUAACGCGUCUCCCUCCUAAGGAGAAGACUGCGGGUUCGAGUCCCGUCCGGAACG as the variant, how does the yeast fitness read?
The yeast fitness was 0.86.

For GCUUCGUUGGCGUAAUGGUAACGCGUCUCCCUCCUAAGGAGAAGACUGCGGGUUCGAGUCCCGUACGGACCG, which yeast fitness is on record?
Its yeast fitness is 0.733.

With GCUCCGUUGGAAUAAUGGUAACGCGUCUCCCUCCGAAGGAGAAGACUGCGGGUUCGAGACCCGUACGGAACG as the variant, how does the yeast fitness read?
The yeast fitness was no more than 0.5.

With GCUCCGUUGGUGUAAUGGUACCGCGCCUCCCUCCUAAGGAGAAGACUGUGGGUUCGUGUCCCGUACGGAACG as the variant, how does the yeast fitness read?
Its yeast fitness is no more than 0.5.

For GCUCCGUUGGGGUAAUGGUAAGGCGUCUCCCUCCUAAGGAGAAGACUGCGGGUUCGAGUCCCGUACGGAACG, which yeast fitness is on record?
The yeast fitness was no more than 0.5.

For GCUCCGUUGGCGUAAUGGUAACGCGUCUCCCUCCUAAGGAGUAGACUGCGGGUUCGAGUCCCGUACGGAACG, which yeast fitness is on record?
Its yeast fitness is 0.937.

Which yeast fitness does the source give for GCUCCGUUGGCGUAAUGGUAACGCGUCUCCCUCCUAAGGAGGAGACUGCGGGUUCGAGUCCCGUACGGAACG here?
The yeast fitness was 0.821.

For GCUCCGUUGGCGUAAUGGUAACGCGUCUCCCUCCUAAGGAGCAGACUGCGGGUUCGAGUCCCGUACGGAACG, which yeast fitness is on record?
Its yeast fitness is 0.914.

Which yeast fitness does the source give for GCUCCGUUGGGGUAAUGGUAAGGCGUCUCCCUCCUAAGGAGAAGACUGCGGGUUCAAGUCCCAUACGGAACG here?
Its yeast fitness is no more than 0.5.

For GCUCCGUUGGGGUAAUGGUAACGCGUCUCCCUCCUAGGGAGAAGACUGCGCGUUCGGGUCCCGUACGGAACG, which yeast fitness is on record?
Its yeast fitness is 0.632.

With GCUCCGUUGGCGUAAUGGUAAGGCGUCUCCCUCCUAAGGAGAAGACUGCGCGUUCGAGUCCCGUACGGAGCG as the variant, how does the yeast fitness read?
Its yeast fitness is no more than 0.5.

Which yeast fitness does the source give for GCUCCGUUGGUGUAAUGGUAACGCGUCUCCCUCCUAAGGAGAAGACUGCGGGUUCGAGUCCCGUACGAAACG here?
The yeast fitness was 0.544.

With GCUCCGUUGGCGUAAUGGUAACGUGUCUCCCUCCUAAGGAGAAGACUGCGGGUUCGAGUCCCGUACGGACCG as the variant, how does the yeast fitness read?
Its yeast fitness is 0.708.

For GCUCCGUUGGCGUAAUGGUAACGGGACUCCGUCCUAAGGAGAAGACUGCGGGUUCGAGUCCCGUACGGAACG, which yeast fitness is on record?
The yeast fitness was 0.639.

Which yeast fitness does the source give for GCUCAGUUGGCGUAAUGGUAACGAGUCUCCCUCCUAAGGAGAAGACUGCGGGUUCGAGUCCCGUACGGAACG here?
Its yeast fitness is no more than 0.5.

For GCUACGUUGGCGUAAUGGUAACGCGUCCCCCUCCUAAGGAGAACACUGCGGGUUCGAGUCCCGUACGGAACG, which yeast fitness is on record?
Its yeast fitness is 0.601.

With GCUUCGUUGGCGUAAUGGUAACGCGUCUCCCUCCUAAGGAGAAGACUGCGGGUUCGAGUCCUGUACGGAACG as the variant, how does the yeast fitness read?
Its yeast fitness is 0.698.

For GCUCUGUUGGCGUAAUGGUAACGCGUCUCCCUCCUAAGGUGAAGACUGCAGGUUCGAGUCCCGUACGGAACG, which yeast fitness is on record?
Its yeast fitness is no more than 0.5.

Which yeast fitness does the source give for GCUCUGUUGGCGUAAUGGUAACGCGUCUCCCUCCUAAGGAGAAGACUGCGGGUCCGAGUCCCGUACGGAACG here?
Its yeast fitness is no more than 0.5.

Which yeast fitness does the source give for GCUCCGUUGGCGUAAUGGUAACGCGUCUCCCUCCUAAGGAGAAGACUGCGGGUUCGAGUCCCGUACGGAGCG here?
The yeast fitness was 0.945.

Which yeast fitness does the source give for GCUCCGUUGGCGUAAUGGUAACGCGUGACCCUCCUAAGGAGAAGACUGCGGGUUCGAGUCUCGUACGGAACG here?
Its yeast fitness is no more than 0.5.

Which yeast fitness does the source give for GCUCAGUUGGCGUAAUGGUAACGCGUCUCCCUCCUAAGGAGAAGACUGCGGGUUCGAGUCCCGUACGGAACG here?
The yeast fitness was 0.845.

For GCUCCGUUGGCGUAAUGGUAAUGCGUCUCCCUCCUAACGAGAAGAUUGCGGGUUCGAGUCCCGUACGGAACG, which yeast fitness is on record?
The yeast fitness was no more than 0.5.

For GCUACGUUGGUGUAAUGGUAACGCGUCUUCCUCCUAAGGAGAAGACUGCGGGUUCGAGUCCCGUACAGAUCG, which yeast fitness is on record?
The yeast fitness was no more than 0.5.

With GCUCCGUUGGCGUAAUGGUAACGGGUCUCCCUCCUAAGGAGUAGACUGCGGGUUCGAGUCCCGUACAGAACG as the variant, how does the yeast fitness read?
The yeast fitness was no more than 0.5.

Which yeast fitness does the source give for GCUCCGUUGGCGUAAUGGUAACGAGUCUCCCUCCUAAGGAGAAGACUGCGGGUUCGAGUCCCGUACGGAACG here?
Its yeast fitness is 0.574.

With GCUCCGUUGGCGUAAUGGUAACGUGUCUCCCUCCUAAGGAGAAGACUGCGGGUUCGAGUCCCGUACGGAACG as the variant, how does the yeast fitness read?
The yeast fitness was 0.952.

Which yeast fitness does the source give for GCUUCGUUGGCGUAAUGGUAACGCGUCUCCCUACUAAGGACAAGACUGCGGGUUCGAGUUCCGUUCGGUACG here?
Its yeast fitness is no more than 0.5.

With GCUCCGUUGGCGUAAUGGUAACGGGUCUUCCUCCUAAGGAGAAGACUGCGGGUUCGAGUCCGGUAAGGAACG as the variant, how does the yeast fitness read?
Its yeast fitness is no more than 0.5.

For GCUCCGUUGGAGUAAUGGUAAGGCGUCUCCCUCCUAAGGAGAAGACUGCGGGUCCAAGUCCCGUACGGAACG, which yeast fitness is on record?
The yeast fitness was no more than 0.5.

For GCUCCGUUGGCGUAAUGGUAACGCGUCUCCCUCCUAAGGAGAAGACUGCGGGUUCGGGUCCCGUAGGGAACG, which yeast fitness is on record?
Its yeast fitness is no more than 0.5.

For GCUCCGUUGGCGUAAUGGUAAUGCGUCUCCCUCCUAAGGAGAAGACUGCGGGUUCGAGUCCCGUACGGCACG, which yeast fitness is on record?
Its yeast fitness is 0.511.

With GCUCCGUUGGCGUAAUGGUAACGGGUCUCCCUCCUAAGGAGAAGAUUGCGGGUUCGAGUCCCGUACGGAACG as the variant, how does the yeast fitness read?
Its yeast fitness is no more than 0.5.

With GCUCCGUUGGAGUAAUGGUAAGGCGUCUCCCUCCUAAGGAAACGACUGCGCGUUCGAGUCCCGUAUCGAACG as the variant, how does the yeast fitness read?
Its yeast fitness is no more than 0.5.
